STAT1 blocker = inhibitors of IFN-gamma induced STAT1 signaling; inhibition, % at 5.5 µM; NIH 3T3 STAT1-luciferase reporter, luminescence; 0.35% of 200,000 active;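 active means inhibition above a set limit, the mean inhibition across all tested compounds plus 3 SD, cut at about 34% in these data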;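 further: 0% = IFN-gamma with DMSO and 100% = IFN-gamma with 300 µM nifuroxazide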
STAT1 act-1 = STAT1 signaling activation | 2.6% of 200,000 active | NIH 3T3 STAT1-luciferase reporter, IFN-gamma, luminescence; 100% = IFN-gamma alone, no compound | activation (% of control), % at 5.5 µM | AID 932;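 active means activation above the screen-wide mean activation plus 3 SD, cut at about 130% in these data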;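 further: raw ratio to IFN-gamma control signal so 100% means no change and 0% no light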
STAT3 act-1 = STAT3 signaling activation | U3A cells, IL-6 STAT3-luciferase reporter, luminescence; 100% = signal with IL-6 EC80 alone | activation (% of control), % at 5.6 µM | 0.91% of 190,000 active | AID 871;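 active means activation above the screen-wide mean of compound activation plus 3 SD, cut at about 130% in these data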;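 further: 0% = background luminescence of wells with medium and substrate only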
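Assay system – human STAT1-deficient U3A cells with stable STAT3-luciferase reporter · Also added – IL-6 (33 ng/mL) · Schedule – compound 1 h, then IL-6 6 h at 37 °C · Technique – reporter luminescence signal · Evaluation – % activation versus median of IL-6-stimulated wells · Benchmarks – IL-6-only wells as 100% reference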
FLuc inhib CS = Photinus pyralis luciferase inhibition counter-screen | P08659 | ATPLite firefly luciferase biochemical luminescence, 10 min | 1.5% of 200,000 active | inhibition, % at 10 µM;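 active means inhibition above about 50% when tested at 10 µM, limit read from the data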
Target sequence (P08659 whole entry, looked up): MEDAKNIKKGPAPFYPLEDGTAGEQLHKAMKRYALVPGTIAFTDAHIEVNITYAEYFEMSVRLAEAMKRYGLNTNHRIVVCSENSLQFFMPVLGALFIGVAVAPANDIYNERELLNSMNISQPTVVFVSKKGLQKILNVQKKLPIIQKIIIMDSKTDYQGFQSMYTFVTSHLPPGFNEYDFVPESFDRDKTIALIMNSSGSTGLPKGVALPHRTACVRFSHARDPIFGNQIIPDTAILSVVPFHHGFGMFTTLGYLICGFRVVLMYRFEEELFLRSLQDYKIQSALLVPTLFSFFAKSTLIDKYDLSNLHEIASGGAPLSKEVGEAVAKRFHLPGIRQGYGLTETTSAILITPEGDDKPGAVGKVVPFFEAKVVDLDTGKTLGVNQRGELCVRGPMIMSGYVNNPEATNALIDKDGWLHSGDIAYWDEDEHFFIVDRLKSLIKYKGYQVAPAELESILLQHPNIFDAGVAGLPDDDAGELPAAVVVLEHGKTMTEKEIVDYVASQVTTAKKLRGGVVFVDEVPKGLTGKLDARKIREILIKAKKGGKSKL
STAT3 blocker = inhibitors of IL-6 induced STAT3 signaling. U3A cells, IL-6 STAT3-luciferase reporter, luminescence; host cell line lacks STAT1. inhibition, % at 5.5 µM. 0.89% of 190,000 active. AID 862;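 active means inhibition above the mean inhibition across all screened compounds plus 3 SD, cut at about 44% in these data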;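 further: 0% = DMSO only wells and 100% = 100 µM nifuroxazide control wells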
FLuc act counter = affects firefly luciferase, flagging false hits in luciferase stimulation screens | P08659 | activation factor at 10 µM | 200,000 tested, under 10 active | ATPlite luciferase biochemical, luminescence, 10 min; 0 = ATP-free wells, 1 = DMSO control;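 active means luciferase activation factor, scaled between plate controls, of at least 2 with compound at 10 µM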
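Assay system: Luciferase/luciferin detection reagent, cell-free biochemical luciferase assay / Read-out: luciferase activation / Benchmarks: No-ATP low control, compound-free enzyme-plus-ATP high control / Medium: PBS buffer for ATP / Detection: luminescence measurement of luciferase light output / Schedule: 10 min at ambient temperature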
STAT3 act-2 = confirmation of STAT3 signaling activators | shares compounds with STAT3 act-1 | U3A STAT3-luciferase reporter, IL-6 potentiation, luminescence; U3A cells lack STAT1; 100 means same as IL-6 alone | potentiation (% of control), % at 5.7 µM | 64% of 1,200 active | AID 1267;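 active means percent activation of the STAT3 luciferase reporter above a set limit taken from the earlier primary screen, cut at about 130% in these data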;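 further: 0% = background signal of medium plus substrate and 100% = median of IL-6 with DMSO wells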
NFkB act 2 = NF-kappaB activation in STAT3 activator counter-screen; shares compounds with STAT3 act-1; human cells, NF-kappaB reporter activation; activation (% of control), % at 5.7 µM; 11% of 1,200 active; AID 1309; in the data active means activation above about 120%;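 further: reporter induced by TNF-alpha stimulation; 100% = median of stimulated DMSO wells and 0% = no signal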
STAT1 act-2 = STAT1 activation in STAT3 activator counter-screen; shares compounds with STAT3 act-1; NIH 3T3 STAT1-luciferase reporter, IFN-gamma, luminescence; activation (% of control), % at 5.7 µM; 13% of 1,200 active; AID 1318;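 active means activation above the solvent-only control well mean plus 3 SD, set per screening run, cut at about 120% in these data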;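 further: 100% = IFN-gamma with DMSO median signal so 100% means no change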
The depositor's hits bear a star; x = not tested or not shown. Sampled rows, rich in hits. Any-hit rate of the full collection: about 4.9%.

SMILES	STAT1 blocker	STAT1 act-1	STAT3 act-1	FLuc inhib CS	STAT3 blocker	FLuc act counter	STAT3 act-2	NFkB act 2	STAT1 act-2
Cc1cc(C)c(NC(=O)CS(=O)CC(=O)NCC2CCCO2)c(C)c1 (stereo not given)	1.1	99.0	140.0*	0.5	-46.5	1	123.8	106.4	104.1
N#CC(C#N)=C1C=CC=CN1/C(=C\c1ccccc1)C(=O)c1cccs1	-3.0	102.7	109.4	-3.3	-11.4	1	x	x	x
COc1ccccc1C(=O)NNC(=S)Nc1ccccc1	5.2	94.4	138.9*	0.0	-34.4	1	145.8*	102.0	92.2
O=C(OCc1nc2ccccc2s1)C1CCN(C2=NS(=O)(=O)c3ccccc32)CC1	-13.7	112.5	146.7*	6.0	-44.2	0.9	142.4*	121.3*	134.3*
Cc1cnc(C(=O)N2CCc3c([nH]c4ccccc34)C2c2ccc(F)cc2)cn1 (stereo not given)	-7.1	104.4	115.8	-4.4	-11.6	1	x	x	x
COc1cc(NC(=O)c2cc(C3CC3)on2)c(OC)cc1Cl	1.0	99.1	159.3*	-2.3	-59.8	1	149.9*	103.2	98.0
O=C1Cc2ccccc2C(=O)N1CCc1ccccc1	0.6	99.4	155.0*	7.2	-54.9	0.9	136.4*	102.1	97.1
C/C(=N\Nc1nc(-c2cc(C)ccc2C)cs1)c1cc2ccccc2oc1=O	8.8	92.2	99.3	-6.8	-1.4	1.1	x	x	x
O=C(c1ccc(F)cc1)N1CCN(C(=O)c2ccc([N+](=O)[O-])cc2)CC1	1.8	96.6	97.0	-2.8	5.8	1	x	x	x
Cc1nn(-c2ccccc2)c(Cl)c1/C=N/NC(=O)c1ccc(CNc2ccccc2)o1	-1.6	101.4	102.1	35.1	-1.6	0.6	x	x	x
O=C(CSc1nc2c([nH]c3ccccc32)c(=O)n1-c1ccc(F)cc1)NCc1ccco1	14.0	87.3	142.1*	-1.8	-40.0	1	118.8	94.0	87.2
Cc1ccccc1N=Nc1ccc(O)c2ncccc12	3.1	97.2	88.3	-1.9	11.8	1	x	x	x
C/C(=N\Nc1ccc(Cl)cc1)c1ccccn1	-21.0	119.3	139.3*	-2.8	-49.9	1	140.5*	122.5*	147.5*
Cn1nc(-c2ccc(Cl)cc2)c2cc(C(=O)NCCCN3CCOCC3)sc21	-1.5	101.3	155.4*	-2.3	-62.8	1	133.6*	109.0	96.4
COc1ccccc1N1C(=O)C2CCC(c3ccccc3)CC2C1=O (stereo not given)	6.3	96.2	90.0	-6.0	10.2	1.1	x	x	x
CCCCNC(=O)CNC(=S)N(CCCN1CCOCC1)Cc1cccs1	-3.1	102.8	89.9	-8.1	12.2	1.1	x	x	x
O=C(NCCCN1CCN(CCCNC(=O)c2cc([N+](=O)[O-])ccc2Cl)CC1)c1cc([N+](=O)[O-])ccc1Cl	3.0	97.4	94.6	-11.4	7.3	1.1	x	x	x
COc1cc2c(cc1OC)CN(CC(=O)Nc1ccccc1C#N)CC2	4.4	95.9	159.1*	-6.5	-63.9	1.1	138.2*	104.5	93.9
CC(=O)C1=C(c2ccccc2)N(C(C)=O)n2c(C)nnc2S1	3.4	95.2	108.1	-0.7	-7.2	1	x	x	x
CCN(CC)CCCC(C)NC(=O)c1cccc(S(=O)(=O)N2CCc3ccccc32)c1 (stereo not given)	-0.5	98.7	139.7*	-5.7	-42.9	1.1	147.6*	101.9	100.1
O=Cc1cc2ccccc2nc1SCc1ccc(Cl)cc1	-11.7	110.7	160.6*	-9.4	-65.4	1.1	129.9	101.5	101.5
CCN1CC(CN(C)Cc2nc(-c3ccc(OC)c4ccccc34)oc2C)CC1=O (stereo not given)	0.2	98.3	105.0	-6.9	-1.2	1.1	x	x	x
O=C(O)c1[nH]c2ccccc2c1NS(=O)(=O)Cc1ccccc1	-0.9	100.8	154.6*	-3.8	-56.6	1	165.1*	102.6	93.9
Cn1c(N)c(C(=O)CSc2ccc3c(c2)OCCO3)c(=O)n(C)c1=O	2.4	97.8	85.2	6.2	23.6	0.9	x	x	x
Cc1ccc(-n2c(C)nc3oc4ccccc4c(=O)c3c2=O)cc1	-18.8	117.2	148.8*	5.0	-54.9	0.9	159.1*	121.8*	135.1*
SMILES	STAT1 blocker	STAT1 act-1	STAT3 act-1	FLuc inhib CS	STAT3 blocker	FLuc act counter	STAT3 act-2	NFkB act 2	STAT1 act-2
COC(=O)NNC(=O)c1ccccc1OC	-1.9	99.5	148.4*	-1.2	-60.3	1	166.1*	113.9	106.7
Cc1cc(C)n(-c2nnc3n2N=C(c2c[nH]c4ccccc24)CS3)n1	6.0	99.8	157.6*	-3.3	-65.0	1	154.0*	104.6	100.6
C=CC[N+](C)(C)CCN1C(=O)C2C(c3ccccc3)C=CC(c3ccccc3)C2C1=O (stereo not given)	-7.4	105.5	110.2	-8.0	-4.8	1.1	x	x	x
CC(NC(=S)Nc1ccc([N+](=O)[O-])cc1)c1ccncc1 (stereo not given)	4.3	93.5	95.5	-4.8	10.1	1	x	x	x
Cc1c(NS(=O)(=O)c2cc(NC(=O)CCN3CCCC(C)C3)ccc2Cl)c(=O)n(-c2ccccc2)n1C (stereo not given)	-4.1	105.6	100.2	-11.9	4.8	1.1	x	x	x
CCC1=Nc2ccccc2NC2=C1C(=O)CCC2	-23.0	123.7	165.6*	4.0	-76.6	1	159.9*	119.4	122.6*
C=CCOC(=O)COc1ccc2c(C)c(CC)c(=O)oc2c1	5.7	94.7	88.0	22.3	18.5	0.8	x	x	x
c1csc(C2Nc3ccccc3-c3nc4ccccc4n32)c1 (stereo not given)	-30.7	127.5	102.3	1.6	-1.9	1	x	x	x
O=C(NCCCn1ccnc1)c1cc2cc([N+](=O)[O-])ccc2oc1=O	-1.6	103.8	104.7	-3.9	-8.5	1	x	x	x
Nc1cc2c(cc1O)CCCC2	-7.2	104.4	137.4*	4.1	-35.2	1	182.8*	118.3	146.9*
Cc1ccc(S(=O)(=O)N2CCCCC2)cc1C(=O)Nc1ccc2cn[nH]c2c1	14.7	86.6	150.7*	-1.4	-48.7	1	134.9*	100.6	93.8

From PubChem
